Measured values: ChEMBL document CHEMBL1212730, “Augmented photoswitching modulates immune signaling” (Nat Chem Biol, 2009)
Active and inactive are the calls of the source. The calls are words filed in the database; no cut-off is given here.

Columns and labels:
[1] = target: T1, Peptidyl-prolyl cis-trans isomerase A (Homo sapiens, UniProt P62937); conditions: Blood, 50 to 200 nM
Target sequence in this assay (P62937 whole entry, looked up): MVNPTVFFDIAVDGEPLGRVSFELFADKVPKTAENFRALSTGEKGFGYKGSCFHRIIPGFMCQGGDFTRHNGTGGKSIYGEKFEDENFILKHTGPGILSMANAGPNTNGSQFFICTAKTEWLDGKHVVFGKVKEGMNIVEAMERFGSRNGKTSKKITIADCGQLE

[2] = target: T1, Peptidyl-prolyl cis-trans isomerase A; conditions: Blood, 50 to 200 nM; remark: listed apart in the source
Target sequence in this assay (P62937 whole entry, looked up): as above

[3] = target: T1, Peptidyl-prolyl cis-trans isomerase A; conditions: 10 uM
Target sequence in this assay (P62937 whole entry, looked up): as above

[4] = target: T1, Peptidyl-prolyl cis-trans isomerase A; conditions: Blood, Lysate, 50 to 200 nM
Target sequence in this assay (P62937 whole entry, looked up): as above

[5] = target: T2, Protein phosphatase 3 catalytic subunit alpha (Homo sapiens, UniProt Q08209); experiment: Inhibition of calcineurin-mediated NFAT activation in human Jurkat cells by luciferase reporter gene assay; assay type: cell-based
Summary of the method: (§1)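 Cells were pretreated with non-irradiated compound, then either kept dark or irradiated at 740 nm for 1 h before PMA/ionomycin stimulation. Luciferase was read in lysed cells. Data are means ± s.d.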

[6] = target: T2, Protein phosphatase 3 catalytic subunit alpha; experiment: Inhibition of calcineurin-mediated NFAT activation in human Jurkat cells measured after 45 min of irradiation with 740 nm light by luciferase reporter gene assay; assay type: cell-based
PBMC [7] = experiment: Immunosuppressive activity in human PBMC assessed as decrease in PMA/ionomycin-induced IL-2 production measured at 4 hrs interval post irradiation of 45 mins with 740 nm light by flow cytometry; assay type: functional, cell-based
PBMC [8] = experiment: Immunosuppressive activity in human PBMC assessed as decrease in PMA/ionomycin-induced IL-2 production measured at 4 hrs interval by flow cytometry; assay type: functional, cell-based
PBMC [9] = experiment: Immunosuppressive activity in streptavidin-stimulated human PBMC assessed as decrease in PMA/ionomycin-induced IL-2 production measured at 4 hrs interval post irradiation of 45 mins with 740 nm light by flow cytometry; assay type: functional, cell-based
PBMC [10] = experiment: Immunosuppressive activity in streptavidin-stimulated human PBMC assessed as decrease in PMA/ionomycin-induced IL-2 production measured at 4 hrs interval by flow cytometry; assay type: functional, cell-based
[11] = target: T2, Protein phosphatase 3 catalytic subunit alpha; experiment: Inhibition of calcineurin-mediated streptavidin-coupled NFAT activation in human Jurkat cells by luciferase reporter gene assay; assay type: cell-based
Summary of the method: as §1

[12] = target: T2, Protein phosphatase 3 catalytic subunit alpha; experiment: Inhibition of calcineurin-mediated streptavidin-coupled NFAT activation in human Jurkat cells measured after 45 min of irradiation with 740 nm light by luciferase reporter gene assay; assay type: cell-based
[13] = target: T1, Peptidyl-prolyl cis-trans isomerase A; experiment: Inhibition of PPIase activity of cyclophilin 18 by protease coupled assay
Target sequence in this assay (P62937 whole entry): as the sequence (P62937 whole entry, looked up) above

[14] = target: T1, Peptidyl-prolyl cis-trans isomerase A; experiment: Binding affinity to cyclophilin 18 by protease coupled assay
Target sequence in this assay (P62937 whole entry): as the sequence (P62937 whole entry, looked up) above

[15] = target: T1, Peptidyl-prolyl cis-trans isomerase A; experiment: Binding affinity to streptavidin-coupled biotin-labeled cyclophilin 18 assessed as reduction in [33P] phosphatase activity of calcineurin by protease coupled assay
Target sequence in this assay (P62937 whole entry): as the sequence (P62937 whole entry, looked up) above

[16] = target: T1, Peptidyl-prolyl cis-trans isomerase A; experiment: Binding affinity to cyclophilin 18 assessed as reduction in [33P]phosphatase activity of calcineurin by protease coupled assay
Summary of the method: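 Calcineurin phosphatase activity measured at 30 °C with 33P-labeled phosphocasein. CaN was 3.5 nM, with Cyp18 at the desired concentrations and 10 µM compound, either irradiated at 740 nm for 45 min or non-irradiated, with or without streptavidin. The inhibitor concentration refers to the Cyp18–compound complex. Data are means ± s.d.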
Target sequence in this assay (P62937 whole entry): as the sequence (P62937 whole entry, looked up) above

[17] = target: T1, Peptidyl-prolyl cis-trans isomerase A; experiment: Binding affinity to cyclophilin 18 assessed as reduction in calcineurin activity by protease coupled assay
Summary of the method: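 Cyp18 PPIase activity measured by a chymotrypsin-coupled protease assay with Suc-Ala-Phe-Pro-Phe-NH-Np as substrate at 7 °C. Cyp18 was 2.5 nM. Compound was tested non-irradiated, irradiated at 740 nm for 45 min, or irradiated and then kept dark overnight, with DMSO as control. Data are means ± s.d.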
Target sequence in this assay (P62937 whole entry): as the sequence (P62937 whole entry, looked up) above

[18] = target: T1, Peptidyl-prolyl cis-trans isomerase A; conditions: 200 nM
Target sequence in this assay (P62937 whole entry, looked up): as above

With C/C=C/C[C@@H](C)[C@@H](O)[C@H]1C(=O)N[C@@H](CC)C(=O)N(C)CC(=O)N(C)[C@@H](CC(C)C)C(=O)N[C@@H](C(C)C)C(=O)N(C)[C@@H](CC(C)C)C(=O)N[C@@H](C)C(=O)N[C@H](COCC(=O)Nc2ccc(/N=N/c3ccc(NC(=O)CCCC[C@@H]4SC[C@@H]5NC(=O)N[C@@H]54)cc3)cc2)C(=O)N(C)[C@@H](CC(C)C)C(=O)N(C)[C@@H](CC(C)C)C(=O)N(C)[C@@H](C(C)C)C(=O)N1C the inhibition [1] was “Active”, the inhibition [2] was “Active” and the inhibition [3] was 30%. For the same compound, the inhibition [4] was “Active”.
With C/C=C/C[C@@H](C)[C@@H](O)[C@H]1C(=O)N[C@@H](CC)C(=O)N(C)CC(=O)N(C)[C@@H](CC(C)C)C(=O)N[C@@H](C(C)C)C(=O)N(C)[C@@H](CC(C)C)C(=O)N[C@@H](C)C(=O)N[C@H](COCC(=O)Nc2ccc(N=Nc3ccc(NC(=O)CCCC[C@@H]4SC[C@@H]5NC(=O)N[C@@H]54)cc3)cc2)C(=O)N(C)[C@@H](CC(C)C)C(=O)N(C)[C@@H](CC(C)C)C(=O)N(C)[C@@H](C(C)C)C(=O)N1C the IC50 [5] was 135 nM, the IC50 [6] was 89 nM and the Activity (PBMC [7]) was “Active”. For the same compound, the Activity (PBMC [8]) was “Active”, the Activity (PBMC [9]) was “Active” and the Activity (PBMC [10]) was “inactive”. The IC50 [11] was 16400 nM and the IC50 [12] was 1400 nM.
Compound C/C=C/C[C@@H](C)[C@@H](O)[C@H]1C(=O)N[C@@H](CC)C(=O)N(C)CC(=O)N(C)[C@@H](CC(C)C)C(=O)N[C@@H](C(C)C)C(=O)N(C)[C@@H](CC(C)C)C(=O)N[C@@H](C)C(=O)N[C@H](COCC(=O)Nc2ccc(N=Nc3ccccc3)cc2)C(=O)N(C)[C@@H](CC(C)C)C(=O)N(C)[C@@H](CC(C)C)C(=O)N(C)[C@@H](C(C)C)C(=O)N1C has an IC50 [5] of 75 nM and an IC50 [6] of 49 nM.
C/C=C/C[C@@H](C)[C@@H](O)[C@H]1C(=O)N[C@@H](CC)C(=O)N(C)CC(=O)N(C)[C@@H](CC(C)C)C(=O)N[C@@H](C(C)C)C(=O)N(C)[C@@H](CC(C)C)C(=O)N[C@@H](C)C(=O)N[C@H](COCC(=O)Nc2ccc(/N=N\c3ccccc3)cc2)C(=O)N(C)[C@@H](CC(C)C)C(=O)N(C)[C@@H](CC(C)C)C(=O)N(C)[C@@H](C(C)C)C(=O)N1C was tested, and the IC50 [13] was 2.79 nM and the IC50 [14] was 147 nM.
C/C=C/C[C@@H](C)[C@@H](O)[C@H]1C(=O)N[C@@H](CC)C(=O)N(C)CC(=O)N(C)[C@@H](CC(C)C)C(=O)N[C@@H](C(C)C)C(=O)N(C)[C@@H](CC(C)C)C(=O)N[C@@H](C)C(=O)N[C@H](COCC(=O)Nc2ccc(/N=N/c3ccccc3)cc2)C(=O)N(C)[C@@H](CC(C)C)C(=O)N(C)[C@@H](CC(C)C)C(=O)N(C)[C@@H](C(C)C)C(=O)N1C gave an IC50 [13] of 4.75 nM and an IC50 [15] of 227 nM.
C/C=C/C[C@@H](C)[C@@H](O)[C@H]1C(=O)N[C@@H](CC)C(=O)N(C)CC(=O)N(C)[C@@H](CC(C)C)C(=O)N[C@@H](C(C)C)C(=O)N(C)[C@@H](CC(C)C)C(=O)N[C@@H](C)C(=O)N[C@H](COCC(=O)Nc2ccc(/N=N\c3ccc(NC(=O)CCCC[C@@H]4SC[C@@H]5NC(=O)N[C@@H]54)cc3)cc2)C(=O)N(C)[C@@H](CC(C)C)C(=O)N(C)[C@@H](CC(C)C)C(=O)N(C)[C@@H](C(C)C)C(=O)N1C was tested, and the IC50 [16] was 950 nM, the inhibition [1] was “Active” and the inhibition [2] was “Active”.
In the case of C/C=C/C[C@@H](C)[C@@H](O)[C@H]1C(=O)N[C@@H](CC)C(=O)N(C)CC(=O)N(C)[C@@H](CC(C)C)C(=O)N[C@@H](C(C)C)C(=O)N(C)[C@@H](CC(C)C)C(=O)N[C@@H](C)C(=O)N[C@H](COCC(=O)Nc2ccc(/N=N/c3ccc(NC(=O)COC[C@H]4NC(=O)[C@H](C)NC(=O)[C@H](CC(C)C)N(C)C(=O)[C@H](C(C)C)NC(=O)[C@H](CC(C)C)N(C)C(=O)CN(C)C(=O)[C@H](CC)NC(=O)[C@H]([C@H](O)[C@H](C)C/C=C/C)N(C)C(=O)[C@H](C(C)C)N(C)C(=O)[C@H](CC(C)C)N(C)C(=O)[C@H](CC(C)C)N(C)C4=O)cc3)cc2)C(=O)N(C)[C@@H](CC(C)C)C(=O)N(C)[C@@H](CC(C)C)C(=O)N(C)[C@@H](C(C)C)C(=O)N1C, the IC50 [13] is reported as 206 nM, the IC50 [17] is reported as 487 nM and the IC50 [5] is reported as 358 nM. It also gave an IC50 [6] of 140 nM and an inhibition [3] of 30%.
C/C=C/C[C@@H](C)[C@@H](O)[C@H]1C(=O)N[C@@H](CC)C(=O)N(C)CC(=O)N(C)[C@@H](CC(C)C)C(=O)N[C@@H](C(C)C)C(=O)N(C)[C@@H](CC(C)C)C(=O)N[C@@H](C)C(=O)N[C@H](COCC(=O)Nc2ccc(/N=N\c3ccc(NC(=O)COC[C@H]4NC(=O)[C@H](C)NC(=O)[C@H](CC(C)C)N(C)C(=O)[C@H](C(C)C)NC(=O)[C@H](CC(C)C)N(C)C(=O)CN(C)C(=O)[C@H](CC)NC(=O)[C@H]([C@H](O)[C@H](C)C/C=C/C)N(C)C(=O)[C@H](C(C)C)N(C)C(=O)[C@H](CC(C)C)N(C)C(=O)[C@H](CC(C)C)N(C)C4=O)cc3)cc2)C(=O)N(C)[C@@H](CC(C)C)C(=O)N(C)[C@@H](CC(C)C)C(=O)N(C)[C@@H](C(C)C)C(=O)N1C was tested, and the IC50 [13] was 30 nM, the IC50 [17] was 266 nM and the inhibition [18] was “Active”.
